Source: PubChem (Broad Institute)
esBAF inh = SWI/SNF esBAF complex inhibition; mouse ES cells, Bmi1-luciferase knock-in reporter, 24 h; 100% = twice the neutral-well signal; reporter increase, % at 12.5 µM; hit rate 2% among 350,000; in the data active = activation above about 40%; inconclusive = no clear call, values can overlap the other calls;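 note: 0% = median of the plate's neutral control wells and 100% = double that signal; a rise in the Bmi1 reporter signal indicates esBAF inhibition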
NSD2 inh = blocks human histone methyltransferase NSD2; O96028; NSD2 peptide methylation, AlphaScreen, 120 min; inhibition, % at 12.5 µM; hit rate 0.54% among 310,000; AID 743445; in the data active = inhibition above about 50%
Wnt bcat act = Wnt/beta-catenin pathway activation; activation, % at 9.35 µM; Wnt/beta-catenin reporter cell assay, activator, plate reader; AID 743398; hit rate 1.2% among 300,000; in the data active = activation above about 30%, passing the limit was not always enough; inconclusive = no clear call, values can overlap the other calls;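 note: 0% = neutral control wells and 100% = positive control wells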
MITF act = increases MITF-driven TRPM1 promoter luciferase signal; SK-MEL-5 TRPM1-promoter luciferase, 24 h; % of positive control, neutral wells = 0; hit rate 0.75% among 300,000; activation, % at 12.5 µM;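 active = mean activation of at least 80% with every replicate also reaching 80%; inconclusive = mean reaches 80% but some replicate falls short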;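 note: 0% = neutral control wells and 100% = parthenolide positive control wells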
CASP6 VEID inh = blocks human caspase-6 cleavage activity; hit rate 0.53% among 350,000; P55212; purified caspase-6, Z-VEID-R110 cleavage fluorescence; AID 686996; inhibition, % at 12.5 µM;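 active = mean inhibition across replicates at least about 35%, with every replicate also reaching that limit, limit read from the data; inconclusive = only one of the two criteria met; inactive = neither criterion met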;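 note: 0% = median of neutral control wells and 100% = no fluorescence left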
Target sequence (P55212 24-179 limits assumed): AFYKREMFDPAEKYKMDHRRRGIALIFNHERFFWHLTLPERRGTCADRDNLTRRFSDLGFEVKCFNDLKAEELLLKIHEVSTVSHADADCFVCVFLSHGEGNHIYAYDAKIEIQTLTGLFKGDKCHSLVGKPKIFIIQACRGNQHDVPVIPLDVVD
Target sequence (P55212 194-293 limits assumed): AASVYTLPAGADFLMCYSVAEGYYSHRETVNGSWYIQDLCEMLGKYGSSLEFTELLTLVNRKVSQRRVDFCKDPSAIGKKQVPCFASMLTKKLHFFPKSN
Xi reactivation = activators of X-chromosome reactivation in mouse fibroblasts. AID 743238. hit rate 0.055% among 360,000. XiGFP mouse fibroblasts, % GFP-positive cells imaging, 3 d; cells co-treated with 5-aza-dC sensitizer; scaled so ellipticine positive control = 100%. activation, % at 7.58 µM;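 active = mean normalized replicate activation at least 10% and every replicate at or above 10%; inconclusive = only one of the two criteria met; inactive = mean below 10% and not all replicates reach 10%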;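 note: 0% = median of on-plate neutral control wells and 100% = ellipticine 6 µM median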
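Assay system – SV40-immortalized XiGFP fibroblast cells, line 68-5-11 · Buffer or medium – DMEM supplemented with 5-aza-dC as sensitizing agent · Dosing – one concentration, pinned · Benchmarks – positive control ellipticine, 6 µM final · Times – 3 days compound exposure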
Alpha artifact = interferes with AlphaScreen signal, flagging NSD2 false positives; AC35, µM (highest dose often 10 µM), for inactives: at the top dose activity change, negative = signal loss; AID 1053174; AlphaScreen artifact counterscreen, preloaded methylated H4 peptide; shares compounds with NSD2 inh; hit rate 9.4% among 1,500; call rule not given here
Active calls of the source: *; ? = inconclusive; . = no result shown. Compounds with a hit are over-represented: about 3% of the library has one in this group of screens.

SMILES	esBAF inh	NSD2 inh	Wnt bcat act	MITF act	CASP6 VEID inh	Xi reactivation	Alpha artifact
O=C(CCCN1C(=O)/C(=C/c2ccccc2)SC1=S)Nc1ccc(C(=O)O)c(O)c1	-12	55*	-1	15	25	0	-7%
CC(=O)Nc1ccc(N(C(=O)CNC(=O)c2ccco2)C(C(=O)NCC2CCCO2)c2ccccc2)cc1 (configuration not stated)	.	51*	-1	7	0	-1	1%
CN(C)S(=O)(=O)c1cccc(NC(=S)Nc2cccc3cnccc23)c1	.	.	-5	-3	2	1	.
CN1/C(=C\C(=O)COC(=O)c2ccc(O)c(O)c2)C(C)(C)c2ccccc21	.	56*	-3	.	30	0	-10%
CCNC(=O)N1c2ccc(OCC)cc2C(C)=CC1(C)C	-3	10	-2	11	.	.	.
Nc1nc2ccc(Oc3ccccc3)cc2s1	.	2	.	77	.	.	.
Cc1ccc(Cn2c(SCC(=O)N3CC(=O)Nc4ccccc43)nc3ccccc3c2=O)cc1	.	60*	-3	-6	-1	0	-1%
C[C@@H]1CCCCO[C@H](CN(C)S(=O)(=O)c2cn(C)cn2)[C@@H](C)CN([C@@H](C)CO)C(=O)c2cc(NC(=O)Nc3ccc4c(c3)OCO4)ccc2O1	40	.	.	.	0	-1	.
COCCCNC(=O)COc1ccc(Cl)c(C)c1	10	56*	7	.	.	.	4%
COc1ccc(C(=O)Nc2nc(CC(=O)NCc3c(F)cccc3F)cs2)cc1	?	-8	?	.	1	1	.
C[C@H]1CN([C@@H](C)CO)C(=O)c2cc(NS(=O)(=O)c3ccc(Cl)cc3)ccc2O[C@@H]1CN(C)C(=O)Nc1ccc(C(F)(F)F)cc1	3	.	.	.	.	-1	.
CC(=O)c1cccc(NC(=O)CC2CCCC2)c1	-7	53*	0	-6	2	0	-3%
Cc1cc(NC(=O)CSc2nc3ccccc3cc2C#N)no1	34	55*	9	60	-2	0	-3%
CNc1c(N)n(Cc2ccccc2)c(=O)[nH]c1=O	-11	64*	.	.	.	.	-7%
Cc1ccc(S(=O)(=O)Nc2ccc3c(c2)C(=O)N([C@@H](C)CO)C[C@@H](C)[C@H](CN(C)Cc2ccc(C(F)(F)F)cc2)OCCCC[C@@H](C)O3)cc1	3	.	.	.	4	1	.
O=C(NNC(=S)Nc1ccccc1)c1ccco1	14	119*	.	8	.	.	-3%
COc1ccc(NC(=O)C#Cc2ccccc2)cc1OC	5	1	1	.	16	0	.
CS(=O)(=O)Nc1ccc2c(c1)[C@@H]1C[C@@H](CC(=O)NCc3ccccc3)O[C@@H](CO)[C@@H]1O2	3	.	.	.	-2	0	.
CCN1CCN(Cc2nc(N)nc(Nc3ccc(C)c(C)c3)n2)CC1	0	95*	.	0	.	.	4%
COc1cc(NCCCNC(C)C)c2nccc(C)c2c1	2	107*	3	-33	88*	0	-4%
COc1cccc2c1N1C(=O)c3c(C(=O)O)cccc3C1CC2(C)C (configuration not stated)	-9	101*	.	-6	.	.	-1%
COc1cccc(NC(=O)Nc2cc(C(=O)O)ccc2C)c1	1	.	0	0	-1	0	.
COc1ccccc1C#Cc1ccc2c(c1)[C@H]1[C@H](CCN1S(=O)(=O)c1cccc(C)c1)[C@@H](CO)N2	.	.	.	.	6	0	.
N=C1S/C(=C\c2ccc(-c3ccccc3C(=O)O)o2)C(=O)N1c1ccc2c(c1)OCO2	.	99*	-1	11	20	0	-4%
C[C@@H]1CN([C@@H](C)CO)S(=O)(=O)c2ccc(-c3cccc(C(=O)N(C)C)c3)cc2O[C@H]1CN(C)C(=O)Cc1ccccn1	-2	.	.	.	4	0	.
COc1cc2cc(C)c(SCC(=O)N3c4ccccc4Sc4ccccc43)nc2cc1OC	.	-1	.	.	.	.	.
